ChEMBL document CHEMBL3259614, “Design, synthesis, and structure-activity relationship studies of novel fused heterocycles-linked triazoles with good activity and water solubility” (J Med Chem, 2014)
Converted amounts (≈) assume the structure as drawn.

Assays:
[1] = test system: Candida albicans; assay: Antimicrobial activity against fluconazole-resistant Candida albicans J38 after 24 hrs by serial dilution method; format: functional; conditions: J38, 24 h
How it was run: (§1)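 Broth serial-dilution MIC in 96-well plates following NCCLS guidance. Compounds were dissolved in DMSO and serially diluted in growth medium. Clinical isolates came from a hospital collection. […] C. parapsilosis ATCC 22019 served as the quality-control strain in each assay.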

[2] = test system: Candida albicans; assay: Antimicrobial activity against Candida albicans Y0109 after 24 hrs by serial dilution method; format: functional; conditions: Y0109, 24 h
How it was run: (§2)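 Broth serial dilution MIC in 96-well plates following NCCLS/CLSI methods. Compounds were dissolved in DMSO and serially diluted in growth medium, with incubation at 35 °C. […] C. parapsilosis 22019 served as the quality-control strain in each assay.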

[3] = test system: Candida parapsilosis; assay: Antimicrobial activity against Candida parapsilosis 22019 after 24 hrs by serial dilution method; format: functional; conditions: Lodderomyces parapsilosis, 22019, 24 h; how it was run: as §2
[4] = test system: Candida albicans; assay: Ratio of fluconazole MIC to compound MIC for fluconazole-resistant Candida albicans 103 after 24 hrs by serial dilution method; format: functional
[5] = test system: Nakaseomyces glabratus; assay: Antimicrobial activity against Candida glabrata 537 after 24 hrs by serial dilution method; format: functional; conditions: Nakaseomyces glabratus, 537, 24 h; how it was run: as §2
[6] = test system: Candida albicans; assay: Antimicrobial activity against fluconazole-resistant Candida albicans 100 after 24 hrs by serial dilution method; format: functional; conditions: Candida albicans, 100, 24 h; how it was run: as §1
[7] = test system: Candida albicans; assay: Antimicrobial activity against fluconazole-resistant Candida albicans J18 after 24 hrs by serial dilution method; format: functional; conditions: J18, 24 h; how it was run: as §1
[8] = test system: Candida albicans; assay: Antimicrobial activity against fluconazole-resistant Candida albicans 103 after 24 hrs by serial dilution method; format: functional; conditions: Candida albicans, 103, 24 h; how it was run: as §1
[9] = test system: Candida albicans; assay: Antimicrobial activity against Candida albicans SC5314 after 24 hrs by serial dilution method; format: functional; conditions: SC5314, 24 h; how it was run: as §2
[10] = test system: Candida albicans; assay: Antimicrobial activity against fluconazole-resistant Candida albicans J28 after 24 hrs by serial dilution method; format: functional; conditions: J28, 24 h; how it was run: as §1
[11] = test system: Cryptococcus neoformans; assay: Antimicrobial activity against Cryptococcus neoformans 32609 after 72 hrs by serial dilution method; format: functional; conditions: Cryptococcus neoformans, 32609, 72 h; how it was run: as §2
[12] = test system: Candida albicans; assay: Ratio of fluconazole MIC to compound MIC for fluconazole-resistant Candida albicans 100 after 24 hrs by serial dilution method; format: functional
[13] = test system: Candida albicans; assay: Ratio of fluconazole MIC to compound MIC for fluconazole-resistant Candida albicans J18 after 24 hrs by serial dilution method; format: functional
[14] = test system: Aspergillus fumigatus; assay: Antimicrobial activity against Aspergillus fumigatus 7544 after 48 hrs by serial dilution method; format: functional; conditions: Aspergillus fumigatus, 7544, 48 h; how it was run: as §2
[15] = Aqueous solubility of the compound in hydrochloric acid solution at pH 1.2; format: physicochemical
How it was run: (§3)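 Excess solid was stirred for 3 h in pH 1.2 hydrochloric acid or pH 7.4 phosphate buffer, then filtered through 0.45 μm. Absorbance at the UV maximum was compared with a methanol standard, C′ = A′C/A, with values reported in mg/mL. Determined at 30 °C; mean ± SD, n = 3.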

[16] = Aqueous solubility of the compound in phosphate buffer at pH 7.4; format: physicochemical; how it was run: as §3

| Structure (SMILES) | MIC [1] [µg/mL] | MIC [2] [µg/mL] | MIC [3] [µg/mL] | Ratio [4] | MIC [5] [µg/mL] | MIC [6] [µg/mL] | MIC [7] [µg/mL] | MIC [8] [µg/mL] | MIC [9] [µg/mL] | MIC [10] [µg/mL] | MIC [11] [µg/mL] | Ratio [12] | Ratio [13] | MIC [14] [µg/mL] | solubility [15] [µg/mL] | solubility [16] [µg/mL] |
| --- | --- | --- | --- | --- | --- | --- | --- | --- | --- | --- | --- | --- | --- | --- | --- | --- |
| C[C@@H](N1CCn2nnc(Br)c2C1)[C@](O)(Cn1cncn1)c1ccc(F)cc1F | 0.25 (≈ 0.55 µM) | 0.0625 (≈ 0.138 µM) | 0.125 (≈ 0.275 µM) | 16 | 0.25 (≈ 0.55 µM) | > 32 | > 32 | > 32 | ≤ 0.0312 | 2 (≈ 4.4 µM) | ≤ 0.0625 | 16 | 16 | 8 (≈ 17.6 µM) |  |  |
| C[C@@H](N1CCn2nc(-c3cccnc3)nc2C1)[C@](O)(Cn1cncn1)c1ccc(F)cc1F |  | 0.0312 (≈ 0.0691 µM) | 0.0312 (≈ 0.0691 µM) |  | 0.0312 (≈ 0.0691 µM) |  |  |  | 0.0312 (≈ 0.0691 µM) |  | 0.0312 (≈ 0.0691 µM) |  |  | 32 (≈ 70.7 µM) | 5900 (≈ 13000 µM) | 1820 (≈ 4010 µM) |
| C[C@@H](N1CCc2nc(-c3ccccc3)sc2C1)[C@](O)(Cn1cncn1)c1ccc(F)cc1F |  | 0.5 (≈ 1.07 µM) | 0.5 (≈ 1.07 µM) |  | 0.5 (≈ 1.07 µM) |  |  |  | 0.5 (≈ 1.07 µM) |  | 0.125 (≈ 0.267 µM) |  |  | 16 (≈ 34.2 µM) | 1250 (≈ 2670 µM) | 130 (≈ 278 µM) |
| C[C@@H](N1CCc2nc(-c3cccnc3)sc2C1)[C@](O)(Cn1cncn1)c1ccc(F)cc1F |  | 0.0312 (≈ 0.0667 µM) | 0.125 (≈ 0.267 µM) |  | 0.125 (≈ 0.267 µM) |  |  |  | 0.0312 (≈ 0.0667 µM) |  | 0.0625 (≈ 0.133 µM) |  |  | 2 (≈ 4.27 µM) | 10100 (≈ 21500 µM) | 2360 (≈ 5040 µM) |
| C[C@@H](N1CCc2nc(-c3cncnc3)sc2C1)[C@](O)(Cn1cncn1)c1ccc(F)cc1F | ≤ 0.0312 | 0.0156 (≈ 0.0332 µM) | 0.0625 (≈ 0.133 µM) |  | 0.0625 (≈ 0.133 µM) | > 16 | > 16 | 8 (≈ 17 µM) | 0.0156 (≈ 0.0332 µM) | 0.0625 (≈ 0.133 µM) | 0.0625 (≈ 0.133 µM) |  |  | 1 (≈ 2.13 µM) | 14700 (≈ 31300 µM) | 3090 (≈ 6590 µM) |
| C[C@@H](N1CCc2sc(-c3ccc(C(F)(F)F)cc3)cc2C1)[C@](O)(Cn1cncn1)c1ccc(F)cc1F |  | 8 (≈ 15 µM) | 16 (≈ 29.9 µM) |  | 16 (≈ 29.9 µM) |  |  |  | 4 (≈ 7.48 µM) |  | 8 (≈ 15 µM) |  |  | 32 (≈ 59.9 µM) |  |  |
| C[C@@H](N1CCc2sc(-c3ccc(Cl)cc3)cc2C1)[C@](O)(Cn1cncn1)c1ccc(F)cc1F |  | 8 (≈ 16 µM) | 16 (≈ 31.9 µM) |  | 16 (≈ 31.9 µM) |  |  |  | 4 (≈ 7.98 µM) |  | 8 (≈ 16 µM) |  |  | 32 (≈ 63.9 µM) |  |  |
| Cc1ccc(-c2cc3c(s2)CCN([C@H](C)[C@](O)(Cn2cncn2)c2ccc(F)cc2F)C3)cc1 |  | 2 (≈ 4.16 µM) | 4 (≈ 8.32 µM) |  | 4 (≈ 8.32 µM) |  |  |  | 1 (≈ 2.08 µM) |  | 4 (≈ 8.32 µM) |  |  | 8 (≈ 16.6 µM) |  |  |
| C[C@@H](N1CCc2sc(-c3ccc(C#N)cc3)cc2C1)[C@](O)(Cn1cncn1)c1ccc(F)cc1F |  | 8 (≈ 16.3 µM) | 8 (≈ 16.3 µM) |  | 8 (≈ 16.3 µM) |  |  |  | 2 (≈ 4.07 µM) |  | 4 (≈ 8.14 µM) |  |  | 64 (≈ 130 µM) |  |  |
| Cc1cccc(-c2cc3c(s2)CCN([C@H](C)[C@](O)(Cn2cncn2)c2ccc(F)cc2F)C3)c1 |  | 2 (≈ 4.16 µM) | 2 (≈ 4.16 µM) |  | 4 (≈ 8.32 µM) |  |  |  | 1 (≈ 2.08 µM) |  | 4 (≈ 8.32 µM) |  |  | 16 (≈ 33.3 µM) |  |  |
| C[C@@H](N1CCc2sc(-c3cccc(F)c3)cc2C1)[C@](O)(Cn1cncn1)c1ccc(F)cc1F |  | 2 (≈ 4.13 µM) | 4 (≈ 8.26 µM) |  | 1 (≈ 2.06 µM) |  |  |  | 1 (≈ 2.06 µM) |  | 1 (≈ 2.06 µM) |  |  | 8 (≈ 16.5 µM) |  |  |
| C[C@@H](N1CCc2sc(-c3cccc(C#N)c3)cc2C1)[C@](O)(Cn1cncn1)c1ccc(F)cc1F |  | 4 (≈ 8.14 µM) | 4 (≈ 8.14 µM) |  | 8 (≈ 16.3 µM) |  |  |  | 2 (≈ 4.07 µM) |  | 2 (≈ 4.07 µM) |  |  | 64 (≈ 130 µM) |  |  |
| C[C@@H](N1CCc2sc(-c3cccc(Cl)c3)cc2C1)[C@](O)(Cn1cncn1)c1ccc(F)cc1F |  | 2 (≈ 3.99 µM) | 4 (≈ 7.98 µM) |  | 8 (≈ 16 µM) |  |  |  | 2 (≈ 3.99 µM) |  | 4 (≈ 7.98 µM) |  |  | > 64 |  |  |
| C[C@@H](N1CCc2sc(-c3cccc(C(F)(F)F)c3)cc2C1)[C@](O)(Cn1cncn1)c1ccc(F)cc1F |  | 0.5 (≈ 0.935 µM) | 2 (≈ 3.74 µM) |  | 1 (≈ 1.87 µM) |  |  |  | 1 (≈ 1.87 µM) |  | 0.5 (≈ 0.935 µM) |  |  | 32 (≈ 59.9 µM) |  |  |
| C[C@@H](N1CCc2sc(-c3cncnc3)cc2C1)[C@](O)(Cn1cncn1)c1ccc(F)cc1F |  | 4 (≈ 8.54 µM) | 4 (≈ 8.54 µM) |  | 8 (≈ 17.1 µM) |  |  |  | 2 (≈ 4.27 µM) |  | 4 (≈ 8.54 µM) |  |  | > 32 |  |  |
| C[C@@H](N1CCc2sc(-c3ccc(C#N)nc3)cc2C1)[C@](O)(Cn1cncn1)c1ccc(F)cc1F |  | 4 (≈ 8.12 µM) | 2 (≈ 4.06 µM) |  | 2 (≈ 4.06 µM) |  |  |  | 1 (≈ 2.03 µM) |  | 1 (≈ 2.03 µM) |  |  | 32 (≈ 65 µM) |  |  |
